Assay [1] deals with T1, Catechol O-methyltransferase (Rattus norvegicus) (UniProt P22734).
T1 sequence (whole entry): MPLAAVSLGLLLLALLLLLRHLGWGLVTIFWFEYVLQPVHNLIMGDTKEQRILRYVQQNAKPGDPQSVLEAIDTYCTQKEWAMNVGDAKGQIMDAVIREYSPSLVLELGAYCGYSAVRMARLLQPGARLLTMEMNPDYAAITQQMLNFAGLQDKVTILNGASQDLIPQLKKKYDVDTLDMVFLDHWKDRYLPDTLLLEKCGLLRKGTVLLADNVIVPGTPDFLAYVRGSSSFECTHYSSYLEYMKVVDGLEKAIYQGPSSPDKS
The experiment in a line: Inhibition of Catechol O-methyltransferase from rat liver at time zero with […] of the enzyme after pre-incubation for 30 min (in presence of DTT).

Assay [2] has as its target T1, Catechol O-methyltransferase (Rattus norvegicus). The experiment in a line: Inhibition of Catechol O-methyltransferase from rat liver at time zero with no further inactivation of the enzyme after pre-incubation for 30 min (in absence of DTT).
For assay [3] the target is unchanged. The experiment in a line: Inhibition constant against Catechol O-methyltransferase from rat liver in the absence of dithiothreitol (DTT).
Assay [4] shares this target. Briefly: Inhibition constant against Catechol O-methyltransferase from rat liver in the presence of 4 mM of dithiothreitol (DTT).
Assay [5] is filed under the species Rattus norvegicus. Briefly: Effect of dialysis on inhibitory potency when COMT is pre-incubated in the absence of dithiothreitol (DTT) (after dialysis (-DTT)). In kind it is functional.
Assay [6] is filed under the species Rattus norvegicus. Briefly: Effect of dialysis on inhibitory potency when COMT is pre-incubated in the absence of dithiothreitol (DTT) (before dialysis). It counts as functional. In a few lines: (§1)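 Rat liver COMT (male Sprague-Dawley, partially purified, DTT-reactivated before use) preincubated 30 min at 37 °C in 0.2 M phosphate buffer pH 7.6 with 1 mM inhibitor, with or without 8.0 mM DTT. Activity was then assayed directly or after dialysis against 0.2 M phosphate pH 7.6 containing 8.0 mM DTT. Result expressed as % activity remaining.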

The species entered for assay [7] is Rattus norvegicus. Briefly: Effect of dialysis on inhibitory potency when COMT is pre-incubated with dithiothreitol (+DTT) (after dialysis). In kind it is functional. In a few lines: as §1
The species entered for assay [8] is Rattus norvegicus. Briefly: Effect of dialysis on inhibitory potency when COMT is pre-incubated with dithiothreitol (DTT) (before dialysis). It counts as functional. In a few lines:
as §1

The species named for assay [9] is Rattus norvegicus. Briefly: Effect of dialysis on inhibitory potency when COMT is pre-incubated in the absence of dithiothreitol (DTT) (after dialysis(+DTT)).

Turning to `COc1c(O)cc(C(=O)O)cc1S`, the inhibition (as a rule, the drop in the measured response relative to a control, in per cent) was 39% in assay [1] and 91% in assay [2]. The Kii turned out to be 30.2 µM in [3] and 743 µM in assay [4]. Besides, the results for the Kis in [3] and in assay [4] were 59.9 µM and 1140 µM, respectively. Also, the Activity remaining in the assay filed under Rattus norvegicus [5] is reported as 1%; in the assay filed under Rattus norvegicus [6] it was 7%; in the assay filed under Rattus norvegicus [7], 87%; in the assay filed under Rattus norvegicus [8], 70%; in the assay listed under Rattus norvegicus [9] it was 76%.

The record behind these values is ChEMBL document CHEMBL1122025, “Catechol O-methyltransferase. 11. Inactivation by 5-hydroxy-3-mercapto-4-methoxybenzoic acid” (1982).
